Our source for the IC50 and inhibition values is ChEMBL document CHEMBL1145203, “Synthesis of new benzoxazinone derivatives as neuropeptide Y5 antagonists for the treatment of obesity” (J Med Chem, 2005).

The structures appear in SMILES notation.

Experiment [1] concerns the target T1, Neuropeptide Y receptor type 5 (Rattus norvegicus, UniProt Q63634).
T1 sequence (Q63634 whole entry): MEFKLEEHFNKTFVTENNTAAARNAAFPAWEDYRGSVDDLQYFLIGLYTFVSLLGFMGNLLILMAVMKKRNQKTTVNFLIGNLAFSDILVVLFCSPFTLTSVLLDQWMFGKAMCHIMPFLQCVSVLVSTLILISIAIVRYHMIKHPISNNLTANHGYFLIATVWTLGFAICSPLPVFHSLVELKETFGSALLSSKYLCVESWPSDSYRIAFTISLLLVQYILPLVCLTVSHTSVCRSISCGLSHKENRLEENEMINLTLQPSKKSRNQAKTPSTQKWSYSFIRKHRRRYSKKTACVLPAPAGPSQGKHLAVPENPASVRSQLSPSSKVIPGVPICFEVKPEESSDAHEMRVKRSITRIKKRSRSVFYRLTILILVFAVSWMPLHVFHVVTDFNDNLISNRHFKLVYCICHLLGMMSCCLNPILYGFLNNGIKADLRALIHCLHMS
The experiment is described as follows: Inhibition of [125I]PYY binding to the rat NPY Y5 receptor in C6 cells. Format: cell-based. An outline of the steps:
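Radioligand [125I]-PYY 100 pM, incubated 2 h at 25 °C. Stopped with ice-cold buffer, filtered and washed, bound radioactivity counted. Nonspecific binding defined with 1 µM pNPY; triplicate.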

Experiment [2] has as its target T2, Neuropeptide Y receptor type 5 (Rattus norvegicus) (UniProt Q63634).
T2 sequence (whole entry): T1 sequence (Q63634 whole entry)
Put plainly: Inhibition of PYY effect on forskolin-stimulated cyclic AMP formation in C6 cells expressing rat NPY Y5 receptor. The experiment is classed as functional, cell-based. Set-up: concentration or dose not given beside the values. The settings on record: concentration not given here. In short, it runs like this:
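C6 cells stably expressing rat NPY Y5, grown to 80% confluency in serum-free DMEM with L-glutamine, penicillin and streptomycin. Cells trypsinised 2 h before assay, about 50 000 cells/well. Compounds added with or without PYY; forskolin-stimulated cAMP measured after 30 min by FlashPlate with [125I]succinyl cAMP tracer. Expressed as % cAMP formation versus forskolin controls without PYY; three experiments in duplicate.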

A word on the IC50: it is the point on the concentration scale where inhibition reaches its midpoint. As for `COC(=O)c1ccccc1NC(=O)CN1CCC(N2C(=O)OCc3cc(Cl)ccc32)CC1`, the IC50 in experiment [1] was > 1000 nM.

By inhibition is commonly meant the percentage by which the read-out fell short of the control. For the compound `CCn1c2ccccc2c2cc(NC(=O)CN3CCC(N4C(=O)OCc5cccc(OC)c54)CC3)ccc21`, the inhibition in experiment [2] is 19.2%. For the same compound, the IC50 in experiment [1] amounted to 765 nM.

Take `Cc1cccc2c1N(C1CCN(CC(=O)Nc3ccc(C(=O)c4ccccc4)cc3)CC1)C(=O)OC2`: the inhibition in experiment [2] was found to be 100%. In addition, in experiment [1], the half-inhibitory concentration (IC50) turned out to be 39.6 nM.

For the compound `Cc1ccc2c(c1)COC(=O)N2C1CCN(CC(=O)Nc2ccc(Oc3ccccc3)cc2)CC1`, the inhibition in experiment [2] is 94.5%. The compound also had a concentration for half-maximal inhibition (IC50) in experiment [1] of 104 nM.

Regarding `O=C(CN1CCC(N2C(=O)OCc3cc(Cl)ccc32)CC1)Nc1ccccc1C(=O)c1ccccc1`, the IC50 in experiment [1] was > 1000 nM.

`COC(=O)c1ccccc1NC(=O)CN1CCC(N2C(=O)OCc3cc(C)ccc32)CC1`: the concentration for half-maximal inhibition (IC50) in experiment [1] is > 1000 nM.

As for `O=C(CN1CCC(N2C(=O)OCc3cc(F)ccc32)CC1)Nc1ccc2ncccc2c1`, the inhibition in experiment [2] was 93.3%.

`O=C(CN1CCC(N2C(=O)OCc3ccccc32)CC1)Nc1cccc2c1-c1ccccc1C2=O` came in with a concentration for half-maximal inhibition (IC50) in experiment [1] of 138 nM.

In experiment [2], `O=C(CN1CCC(N2C(=O)OCc3cc(Cl)ccc32)CC1)Nc1ccc2ncccc2c1` displayed an inhibition of 71.9%. This compound returned an IC50 in experiment [1] of 148 nM.

With `COC(=O)c1ccccc1NC(=O)CN1CCC(N2C(=O)OCc3cccc(C)c32)CC1`, the IC50 in experiment [1] was > 1000 nM.

As to `O=C(CN1CCC(N2C(=O)OCc3ccccc32)CC1)Nc1ccccc1`, the concentration for half-maximal inhibition (IC50) in experiment [1] was > 1000 nM.

`CCn1c2ccccc2c2cc(NC(=O)CN3CCC(N4C(=O)OCc5cc(Cl)ccc54)CC3)ccc21` came in with an inhibition in experiment [2] of 99.3%. Besides, the IC50 in experiment [1] came out at 100 nM.

As to `Cc1cccc2c1N(C1CCN(CC(=O)Nc3ccccc3)CC1)C(=O)OC2`, the half-inhibitory concentration (IC50) in experiment [1] is > 1000 nM.

As for `CC(=O)c1ccc(NC(=O)CN2CCC(N3C(=O)OCc4cc(Cl)ccc43)CC2)cc1`, in experiment [2], the inhibition was 99.9%. The IC50 in experiment [1] was found to be 21 nM.

With `Cc1cccc2c1N(C1CCN(CC(=O)Nc3ccc(Cl)cc3)CC1)C(=O)OC2`, the IC50 in experiment [1] is > 1000 nM.

Regarding `O=C(CN1CCC(N2C(=O)OCc3ccccc32)CC1)Nc1ccccc1C(=O)c1ccccc1`, the IC50 in experiment [1] is > 1000 nM.

For `COC(=O)c1ccccc1NC(=O)CN1CCC(N2C(=O)OCc3ccccc32)CC1`, the half-inhibitory concentration (IC50) in experiment [1] is > 1000 nM.

The compound `O=C(CN1CCC(N2C(=O)OCc3ccccc32)CC1)Nc1ccc2c(c1)-c1ccccc1C2O` (stereo not given) came in with an inhibition in experiment [2] of 96.1%. In experiment [1], the IC50 was 8.7 nM.

Compound `CC(=O)c1ccc(NC(=O)CN2CCC(N3C(=O)OCc4ccccc43)CC2)cc1` had an inhibition in experiment [2] of 95.4%. In addition, the IC50 in experiment [1] is 17.3 nM.

`N#Cc1ccc(NC(=O)CN2CCC(N3C(=O)OCc4cc(Cl)ccc43)CC2)cc1` gave an inhibition in experiment [2] of 91.5%. The IC50 in experiment [1] was 199 nM.

In experiment [2], `O=C(CN1CCC(N2C(=O)OCc3cc(Cl)ccc32)CC1)Nc1ccc(C(=O)c2ccccc2)cc1` displayed an inhibition of 97.4%. Also, in experiment [1], the IC50 is 11.2 nM.

Regarding `COc1cccc2c1N(C1CCN(CC(=O)Nc3ccc4oc5ccccc5c4c3)CC1)C(=O)OC2`, the inhibition in experiment [2] was 23.6%. This compound also yielded an IC50 in experiment [1] of 55.7 nM.

On to `O=C(CN1CCC(N2C(=O)OCc3cc(Cl)ccc32)CC1)Nc1ccc(Oc2ccccc2)cc1`, for which the inhibition in experiment [2] worked out at 99.2%. In experiment [1], this compound gave a 50% inhibitory concentration (IC50) of 60.7 nM.

In the case of `Cc1cccc2c1N(C1CCN(CC(=O)Nc3ccc4c(c3)-c3ccccc3C4=O)CC1)C(=O)OC2`, the inhibition in experiment [2] amounted to 93.8%. Moreover, the IC50 in experiment [1] turned out to be 50 nM.

The compound `Cc1cccc2c1N(C1CCN(CC(=O)Nc3ccc4c(c3)-c3ccccc3C4O)CC1)C(=O)OC2` (stereo not given) registered an inhibition in experiment [2] of 100%. The half-maximal inhibitory concentration (IC50) in experiment [1] stood at 30 nM.

With `O=C(CN1CCC(N2C(=O)OCc3cc(Cl)ccc32)CC1)Nc1ccc2c(c1)-c1ccccc1C2=O`, the inhibition in experiment [2] was determined as 100%. Also, in experiment [1], the IC50 was 25 nM.

In experiment [2], `N#Cc1ccc(NC(=O)CN2CCC(N3C(=O)OCc4ccccc43)CC2)cc1` yielded an inhibition of 88.7%. Besides, the IC50 in experiment [1] came out at 132 nM.

Compound `O=C(CN1CCC(N2C(=O)OCc3cc(Cl)ccc32)CC1)Nc1ccc2c(c1)-c1ccccc1C2O` (stereo not given) came in with an inhibition in experiment [2] of 100%. For the same compound, in experiment [1], the IC50 turned out to be 8 nM.

In turn, `Cn1c2ccccc2c2cc(NC(=O)CN3CCC(N4C(=O)OCc5ccccc54)CC3)ccc21` showed an inhibition in experiment [2] of 88.7%. In addition, the half-inhibitory concentration (IC50) in experiment [1] came to 9.6 nM.

The compound `O=C(CN1CCC(N2C(=O)OCc3ccccc32)CC1)Nc1ccc2c(c1)-c1ccccc1C2=O` returned an inhibition in experiment [2] of 100%. The concentration for half-maximal inhibition (IC50) in experiment [1] was found to be 23.3 nM.

`CCn1c2ccccc2c2cc(NC(=O)CN3CCC(N4C(=O)OCc5c(Cl)cccc54)CC3)ccc21` had an inhibition in experiment [2] of 83.4%.

In turn, `O=C(CN1CCC(N2C(=O)OCc3cc(Cl)ccc32)CC1)Nc1ccc(C2CCCCC2)cc1` had an inhibition in experiment [2] of 98.4%. For the same compound, the IC50 in experiment [1] was 112 nM.

Regarding `Cc1cccc2c1N(C1CCN(CC(=O)Nc3ccccc3C(=O)c3ccccc3)CC1)C(=O)OC2`, the IC50 in experiment [1] is > 1000 nM.

`O=C(CN1CCC(N2C(=O)OCc3ccccc32)CC1)Nc1ccc(Cl)cc1`: the half-maximal inhibitory concentration (IC50) in experiment [1] is 300 nM.

Consider `O=C(CN1CCC(N2C(=O)OCc3ccccc32)CC1)Nc1ccc2c(c1)C(=O)c1ccccc1-2`, for which the concentration for half-maximal inhibition (IC50) in experiment [1] is > 1000 nM.

Turning to `CCn1c2ccccc2c2cc(NC(=O)CN3CCC(N4C(=O)OCc5cccc(C)c54)CC3)ccc21`, the inhibition in experiment [2] was 96.9%. Moreover, the half-inhibitory concentration (IC50) in experiment [1] stood at 50 nM.

Consider `Cc1ccc2c(c1)COC(=O)N2C1CCN(CC(=O)Nc2ccc3c(c2)C(=O)c2ccccc2-3)CC1`, for which, in experiment [2], the inhibition amounted to 93.9%. In experiment [1], this compound yielded an IC50 of 86.7 nM.

With `CC(=O)c1ccc(NC(=O)CN2CCC(N3C(=O)OCc4cc(C)ccc43)CC2)cc1`, the inhibition in experiment [2] stood at 89.4%. Besides, in experiment [1], the IC50 worked out at 26 nM.

Compound `O=C(CN1CCC(N2C(=O)OCc3cc(Cl)ccc32)CC1)Nc1ccc2c(c1)C(=O)c1ccccc1-2` yielded an inhibition in experiment [2] of 94%. Also, the 50% inhibitory concentration (IC50) in experiment [1] is 69 nM.

Regarding `O=C(CN1CCC(N2C(=O)OCc3ccccc32)CC1)Nc1ccc(Oc2ccccc2)cc1`, in experiment [2], the inhibition turned out to be 100%. The compound further returned a 50% inhibitory concentration (IC50) in experiment [1] of 20 nM.
